pIC50: −log10 of the molar value. Calls of active or inactive are those of the source. The calls are words filed in the database; no cut-off is given here.
How the values were obtained:
A549 [1] = experiment: Antiproliferative activity against human A549 cells assessed as reduction in cell viability at 1 uM after 72 hrs by CellTiter Glo assay; assay type: functional, cell-based
U-87 MG [2] = experiment: Antiproliferative activity against human U87 cells assessed as reduction in cell viability at 1 uM after 72 hrs by CellTiter Glo assay; assay type: functional, cell-based; details: U-87MG ATCC
HCT-116 [3] = experiment: Antiproliferative activity against human HCT-116 cells assessed as reduction in cell viability at 1 uM after 72 hrs by CellTiter Glo assay; assay type: functional, cell-based
U-87 MG [4] = experiment: Antiproliferative activity against human U87 cells assessed as reduction in cell viability at 10 uM after 72 hrs by CellTiter Glo assay; assay type: functional, cell-based; details: U-87MG ATCC
HCT-116 [5] = experiment: Antiproliferative activity against human HCT-116 cells assessed as reduction in cell viability at 10 uM after 72 hrs by CellTiter Glo assay; assay type: functional, cell-based
A549 [6] = experiment: Antiproliferative activity against human A549 cells assessed as reduction in cell viability at 10 uM after 72 hrs by CellTiter Glo assay; assay type: functional, cell-based
U-87 MG [7] = experiment: Antiproliferative activity against human U87 cells assessed as reduction in cell viability after 72 hrs by CellTiter Glo assay; assay type: functional, cell-based, U-87MG ATCC
Method in brief: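 U87-MG glioblastoma cells (ATCC) grown in DMEM with 10% FCS and 1% L-glutamine at 37 °C under 5% CO2. Seeded at 3 × 10³ cells/well, cultured 24 h, then treated at 10 final concentrations serially diluted in medium; vehicle-treated controls. CellTiter-Glo luminescence read after 72 h. Triplicate runs; IC50 from four- or five-parameter logistic curves.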

A549 [8] = experiment: Antiproliferative activity against human A549 cells assessed as reduction in cell viability after 72 hrs by CellTiter Glo assay; assay type: functional, cell-based; details: A549, 72 h
Method in brief: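 A549 cells (ATCC) grown in RPMI 1640 with 10% FCS and 1% L-glutamine at 37 °C under 5% CO2. Seeded at 3 × 10³ cells/well and cultured 24 h, then given 10 final concentrations from serial dilution in medium; vehicle controls. After 72 h, viability read by CellTiter-Glo luminescence. Run in triplicate; IC50 from four- or five-parameter logistic fits.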

HCT-116 [9] = experiment: Antiproliferative activity against human HCT-116 cells assessed as reduction in cell viability after 72 hrs by CellTiter Glo assay; assay type: functional, cell-based; details: HCT-116, 72 h
Method in brief: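 HCT-116 (ATCC) grown in McCoy's 5A with 10% FCS, 1% L-glutamine, 37 °C, 5% CO2. Seeded 3 × 10³ cells/well; after 24 h treated with 10 final concentrations by serial dilution in medium; vehicle controls; triplicate. Luminescent viability read-out after 72 h, reagent 15 min. IC50 from four- or five-parameter logistic fit of dose-response curves.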

pIC50 (HCT-116 [9])	SMILES	Activity (A549 [1])	Activity (U-87 MG [2])	Activity (HCT-116 [3])	Activity (U-87 MG [4])	Activity (HCT-116 [5])	Activity (A549 [6])	pIC50 (U-87 MG [7])	pIC50 (A549 [8])
–	C=C(C)[C@@H]1[C@H]2OC(=O)[C@@H]1[C@]1(O)[C@H]3O[C@H]3[C@]3(C[C@H]([C@H](C)OC(=O)CCCCCCCCCCC)C(=O)O3)[C@]1(C)[C@@H]2O	inactive	inactive	inactive	–	–	–	–	–
–	C=C(C)[C@@H]1[C@H]2OC(=O)[C@@H]1[C@]1(O)[C@H]3O[C@H]3[C@]3(CO3)[C@]1(C)[C@@H]2OC(=O)CCCCCCCCCCC	inactive	inactive	inactive	Active	Active	Active	–	–
–	C=C(C)[C@@H]1[C@H]2OC(=O)[C@@H]1[C@]1(O)[C@H]3O[C@H]3[C@]3(C[C@@H]([C@H](C)OC(=O)CCCCCCCCC)C(=O)O3)[C@]1(C)[C@@H]2O	inactive	inactive	inactive	–	–	–	–	–
–	C=C(C)[C@@H]1[C@H]2OC(=O)[C@@H]1[C@]1(O)[C@H]3O[C@H]3[C@]3(C[C@H]([C@H](C)OC(=O)CCCCCCCCCCCCC)C(=O)O3)[C@]1(C)[C@@H]2O	inactive	inactive	inactive	–	–	–	–	–
–	C=C(C)[C@@H]1[C@H]2OC(=O)[C@@H]1[C@]1(O)[C@H]3O[C@H]3[C@]3(C[C@@H]([C@H](C)O)C(=O)O3)[C@]1(C)[C@@H]2OC(=O)CCCCCCCCCCC	inactive	inactive	inactive	Active	Active	Active	6.15	5.24
–	C=C(C)[C@@H]1[C@H]2OC(=O)[C@@H]1[C@]1(O)[C@H]3O[C@H]3[C@]3(C[C@@H]([C@H](C)O)C(=O)O3)[C@]1(C)[C@@H]2O	inactive	inactive	inactive	–	–	–	–	–
–	C=C(C)[C@@H]1[C@H]2OC(=O)[C@@H]1[C@]1(O)[C@H]3O[C@H]3[C@]3(C[C@H]([C@H](C)OC(=O)CCCCCCCCCCCCCCC)C(=O)O3)[C@]1(C)[C@@H]2O	inactive	inactive	inactive	–	–	–	–	–
–	C=C(C)[C@@H]1[C@H]2OC(=O)[C@@H]1[C@]1(O)[C@H]3O[C@H]3[C@]3(C[C@@H]([C@H](C)OC(=O)CCCCCCCCCCC)C(=O)O3)[C@]1(C)[C@@H]2O	inactive	inactive	inactive	–	–	–	–	–
4.25	COc1cccc2c1C(=O)c1c(O)c3c(c(O)c1C2=O)C[C@@](O)(C(=O)CO)C[C@@H]3O[C@H]1C[C@H](N)[C@H](O)[C@H](C)O1 [DOXORUBICIN]	–	–	–	–	–	–	4.00	4.05
–	CO[C@@H](C)[C@@]1(O)C[C@@]2(OC1=O)[C@@H]1O[C@@H]1[C@@]1(O)[C@H]3C(=O)O[C@H]([C@H]3C(C)C)[C@@H](O)[C@]12C	inactive	inactive	inactive	–	–	–	–	–
–	C=C(C)[C@@H]1[C@H]2OC(=O)[C@@H]1[C@]1(O)[C@H]3O[C@H]3[C@]3(C/C(=C\C)C(=O)O3)[C@]1(C)[C@@H]2O	inactive	inactive	inactive	–	–	–	–	–
–	C=C(C)[C@@H]1[C@H]2OC(=O)[C@@H]1[C@]1(O)[C@H]3O[C@H]3[C@]3(C[C@H]([C@H](C)OC(=O)CCCCCCCCC)C(=O)O3)[C@]1(C)[C@@H]2O	inactive	inactive	inactive	–	–	–	–	–
–	C=C(C)[C@@H]1[C@H]2OC(=O)[C@@H]1[C@]1(O)[C@H]3O[C@H]3[C@]3(CO3)[C@]1(C)[C@@H]2O	inactive	inactive	inactive	–	–	–	–	–
–	CCCCCCCCCC(=O)O[C@@H]1[C@@H]2OC(=O)[C@@H]([C@@H]2C(C)C)[C@]2(O)[C@H]3O[C@H]3[C@]3(C[C@](O)([C@H](C)OC)C(=O)O3)[C@]12C	inactive	inactive	inactive	Active	Active	Active	6.15	5.24
–	C=C(C)[C@@H]1[C@H]2OC(=O)[C@@H]1[C@]1(O)[C@H]3O[C@H]3[C@]3(C[C@](O)([C@H](C)OC)C(=O)O3)[C@]1(C)[C@@H]2O	inactive	inactive	inactive	–	–	–	–	–
